Data from ChEMBL document CHEMBL3864185, “Identification of N-(2-Phenoxyethyl)imidazo[1,2-a]pyridine-3-carboxamides as New Antituberculosis Agents” (ACS Med Chem Lett, 2016).
In brackets after ≈: the same amount, converted by molar mass.

Experiments:
[1] = system: Mycobacterium tuberculosis; test: Antimycobacterial activity against isoniazid/rifampicin-resistant Mycobacterium tuberculosis isolate 9160 after 7 days by microplate alamar blue assay; type: functional; settings: isolate 9160, 168 h
Procedure, shortened: (§1)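 Microplate Alamar Blue Assay against clinical MDR M. tuberculosis isolates 11168 and 9160, both resistant to isoniazid and rifampicin. Read-out was fluorescence. MIC was the lowest concentration that reduced fluorescence by >90% versus the mean of replicate bacterium-only controls.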

[2] = system: Mycobacterium tuberculosis; test: Antimycobacterial activity against isoniazid/rifampicin-resistant Mycobacterium tuberculosis isolate 11168 after 7 days by microplate alamar blue assay; type: functional; settings: isolate 11168, 168 h; procedure, shortened: as §1

SMILES | MIC [1] [µg/mL] | MIC [2] [µg/mL]
CO[C@H]1/C=C/O[C@@]2(C)Oc3c(C)c(O)c4c(O)c(c(/C=N/N5CCN(C)CC5)c(O)c4c3C2=O)NC(=O)/C(C)=C\C=C\[C@H](C)[C@H](O)[C@@H](C)[C@@H](O)[C@@H](C)[C@H](OC(C)=O)[C@@H]1C [RIFAMPIN] | 38.6 (≈ 47 µM) | 36.9 (≈ 44.8 µM)
Cc1ccc2nc(C)c(C(=O)NCCOc3ccccc3)n2c1 | 0.047 (≈ 0.152 µM) | 0.03 (≈ 0.097 µM)
Cc1ccc2nc(C)c(C(=O)NCCOc3ccccc3C)n2c1 | 0.05 (≈ 0.155 µM) | 0.036 (≈ 0.111 µM)
COc1cccc(OCCNC(=O)c2c(C)nc3ccc(C)cn23)c1 | 0.035 (≈ 0.103 µM) | 0.029 (≈ 0.0854 µM)
Cc1cccc(OCCNC(=O)c2c(C)nc3ccc(C)cn23)c1 | 0.033 (≈ 0.102 µM) | 0.026 (≈ 0.0804 µM)
Cc1ccc2nc(C)c(C(=O)NCCOc3ccc(Br)cc3)n2c1 | 0.051 (≈ 0.131 µM) | 0.036 (≈ 0.0927 µM)
NNC(=O)c1ccncc1 [ISONIAZID] | > 40 | > 40
Cc1ccc2nc(C)c(C(=O)NCCOc3ccc(Cl)cc3)n2c1 | 0.028 (≈ 0.0814 µM) | 0.025 (≈ 0.0727 µM)
COc1ccc(OCCNC(=O)c2c(C)nc3ccc(C)cn23)cc1 | 0.034 (≈ 0.1 µM) | 0.026 (≈ 0.0766 µM)
